≈ marks a conversion by molar mass, not a printed value. Calls of active or inactive are those of the source. No cut-off for these calls is given here.

The test system of data set [1] is Aspergillus fumigatus. The experiment in a line: Antimicrobial activity against Aspergillus fumigatus RCMB 02568 after 48 hrs by serial dilution method. It counts as functional. The settings on record: RCMB 02568, 48 h. The essentials: (§1)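 Serial twofold dilution in microtiter plates starting from a 100 mmol stock in DMSO; final concentrations 125 down to 0.12 […]. Incubated at 28°C and read on a microplate reader after 48 h. Amphotericin B was the reference. Run in triplicate, with the average taken. MIC was the lowest concentration inhibiting growth.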

Data set [2] has as its system Aspergillus fumigatus. The data set can be described thus: Antimicrobial activity against Aspergillus fumigatus RCMB 02568 assessed as diameter of zone inhibition at 100 ug/ml after 48 hrs by agar well diffusion assay. It counts as functional. The settings on record: RCMB 02568, 48 h, read-out: DIZ. The essentials: (§2)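 Agar well diffusion on malt agar plates seeded with the fungus, using 1 cm wells. Plates were held at 4°C for 1 h for diffusion, then incubated at 28°C. Inhibition zone diameters were measured at 48 h. Amphotericin B was the positive control. Run in triplicate, with the mean zone reported.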
In general terms: Agar diffusion results depend on both activity and mobility in agar.

In data set [3] the test system is Candida albicans. The data set can be described thus: Antimicrobial activity against Candida albicans RCMB 05036 assessed as diameter of zone inhibition at 100 ug/ml after 48 hrs by agar well diffusion assay. It counts as functional. The settings on record: RCMB 05036, 48 h, read-out: DIZ. The essentials: as §2
The subject of data set [4] is Streptococcus pneumoniae. The data set can be described thus: Antimicrobial activity against Streptococcus pneumoniae RCMB 010010 assessed as diameter of zone inhibition at 100 ug/ml after 24 hrs by agar well diffusion assay. The data set is classed as functional. The settings on record: RCMB 010010, 24 h, read-out: DIZ. The essentials:
(§3)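 Agar well diffusion on nutrient agar plates seeded with the bacterium, using 1 cm wells. Plates were held at 4°C for 1 h for diffusion, then incubated at 37°C. Inhibition zone diameters were measured at 24 h. Ciprofloxacin was the positive control. Run in triplicate, with the mean zone reported.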

The subject of data set [5] is Staphylococcus aureus. The experiment in a line: Antimicrobial activity against Staphylococcus aureus RCMB 010028 assessed as diameter of zone inhibition at 100 ug/ml after 24 hrs by agar well diffusion assay. The data set is classed as functional. The settings on record: RCMB 010028, 24 h, read-out: DIZ. A digest of the protocol: as §3
Data set [6] concerns Escherichia coli. The experiment in a line: Antimicrobial activity against Escherichia coli RCMB 010052 assessed as diameter of zone inhibition at 100 ug/ml after 24 hrs by agar well diffusion assay. It counts as functional. The settings on record: RCMB 010052, 24 h, read-out: DIZ. The essentials:
as §3

Data set [7] has as its system Candida albicans. The data set can be described thus: Antimicrobial activity against Candida albicans RCMB 05036 after 48 hrs by serial dilution method. It counts as functional. The settings on record: RCMB 05036, 48 h. A digest of the protocol:
as §1

The test system of data set [8] is Streptococcus pneumoniae. The data set can be described thus: Antimicrobial activity against Streptococcus pneumoniae RCMB 010010 after 24 hrs by serial dilution method. The data set is classed as functional. The settings on record: RCMB 010010, 24 h. The essentials: (§4)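 Serial twofold dilution in microtiter plates starting from a 100 mmol stock in DMSO; final concentrations 125 down to 0.12 […]. Incubated at 37°C and read on a microplate reader after 24 h. Ciprofloxacin was the reference. Run in triplicate, with the average taken. MIC was the lowest concentration inhibiting growth.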

The subject of data set [9] is Staphylococcus aureus. The experiment in a line: Antimicrobial activity against Staphylococcus aureus RCMB 010028 after 24 hrs by serial dilution method. It counts as functional. The settings on record: RCMB 010028, 24 h. The essentials:
as §4

Data set [10] has as its system Escherichia coli. The experiment in a line: Antimicrobial activity against Escherichia coli RCMB 010052 after 24 hrs by serial dilution method. It counts as functional. The settings on record: RCMB 010052, 24 h. The essentials:
as §4

Data set [11] concerns Mycobacterium tuberculosis. The data set can be described thus: Antimycobacterial activity against Mycobacterium tuberculosis RCMB 010126 clinical isolate after 7 days by MABA. The data set is classed as functional. The essentials: (§5)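 Inoculum from fresh LJ culture resuspended in 7H9-S broth with casitone, glycerol and OADC, adjusted to McFarland No. 1 and diluted 1:20. Serial two-fold compound dilutions in 7H9-S; isoniazid reference. Incubated 7 days at 37°C in air, then Alamar blue added and incubated overnight. Percent inhibition = 1 − (test well/growth-control mean) × 100; MIC = lowest concentration preventing blue-to-pink change.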
In general terms: The colour change of resazurin is a common sign of viable cells or microbes.

Data set [12] relates to Mycobacterium tuberculosis. The experiment in a line: Antimycobacterial activity against Mycobacterium tuberculosis RCMB 010126 clinical isolate assessed as inhibition zone after 7 days by MABA. It counts as functional. The essentials:
as §5

Data set [13] deals with Escherichia coli. The data set can be described thus: Potency index, ratio of ciprofloxacin MIC to test compound MIC for Escherichia coli RCMB 010052. The data set is classed as functional.
Data set [14] relates to Pseudomonas aeruginosa. The settings on record: RCMB 010043, 100 ug/ml.
Data set [15] relates to Pseudomonas aeruginosa. The settings on record: RCMB 010043.
The next data set deals with WI-38. The experiment in a line: Cytotoxicity against human WI38 cells assessed as reduction in cell viability after 24 hrs by crystal violet staining-based colorimetric method. The settings on record: WI-38, 24 h. The essentials:
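WI-38 cells were grown in DMEM with 10% FBS at 37°C and 5% CO2, then seeded at 1×10^4 cells/well. Serial twofold dilutions were added, three wells per concentration. Viability was read by crystal violet stain, solubilised in 30% acetic acid, at 490 nm. Run in triplicate. IC50 was estimated from dose-response plots.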

The nature of data set [16]: Selectivity index, ratio of IC50 for human WI38 cells to MIC for Mycobacterium tuberculosis RCMB 010126 clinical isolate. The data set is classed as toxicity. The settings on record: read-out: Selectivity Index. The essentials:
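WI-38 human lung fibroblasts grown in DMEM with 10% FBS at 37°C and 5% CO2, seeded at 1×10^4 cells/well, and exposed to serial two-fold dilutions in triplicate. Viability read by crystal violet stain at 490 nm. IC50 taken from dose-response plots. Ratio uses this IC50 against the MABA MIC for M. tuberculosis.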

Data set [17] deals with Streptococcus pneumoniae. The experiment in a line: Potency index, ratio of ampicillin MIC to test compound MIC for Streptococcus pneumoniae RCMB 010010. It counts as functional.
Where [18] appears, read: Mycobacterium tuberculosis, RCMB 010126, 168 h.

On to `O=C(N/N=C/c1ccc(Cl)cc1Cl)c1c[nH]c2cc(Cl)ccc2c1=O`, for which the MIC amounted to 3.9 µg/mL (≈ 9.88 µM) against Aspergillus fumigatus [1]; 3.9 µg/mL (≈ 9.88 µM) against Candida albicans [7]; 0.98 µg/mL (≈ 2.48 µM) in the data set with Streptococcus pneumoniae [8]; 1.95 µg/mL (≈ 4.94 µM) in the data set on Staphylococcus aureus [9]; 0.49 µg/mL (≈ 1.24 µM) against Escherichia coli [10]. For the same compound, the zone of inhibition at 100 µg/mL with Aspergillus fumigatus [2] was found to be 20.3 mm; with Candida albicans [3] it was 19.6 mm; with Streptococcus pneumoniae [4], 22.1 mm; in the data set with Staphylococcus aureus [5] it was 20.6 mm; in the data set with Escherichia coli [6], 24.3 mm. For the same compound, the MIC entry (in data set [11]; in the data set on Pseudomonas aeruginosa [15]) was “inactive” in each case. For the same compound, the “inhibition zone (IZ)” value in data set [12] was “inactive”. The Ratio with Escherichia coli [13] is on record as 2. Also, in the data set with Pseudomonas aeruginosa [14], the DIZ entry was “inactive”.

With `COc1ccc(OC)c(/C=N/NC(=O)c2ccc(-c3ccc(Cl)cc3)nc2C)c1`, the MIC in the data set with Aspergillus fumigatus [1] turned out to be 0.98 µg/mL (≈ 2.39 µM); with Candida albicans [7] it was 0.98 µg/mL (≈ 2.39 µM); with Streptococcus pneumoniae [8] it was 0.49 µg/mL (≈ 1.2 µM); against Staphylococcus aureus [9] it was 0.98 µg/mL (≈ 2.39 µM); with Escherichia coli [10] it was 0.49 µg/mL (≈ 1.2 µM); in data set [11] (setting [18]), 0.39 µg/mL (≈ 0.952 µM). Moreover, the zone of inhibition at 100 µg/mL worked out at 24.3 mm in the data set with Aspergillus fumigatus [2]; 22.5 mm with Candida albicans [3]; 24.3 mm with Streptococcus pneumoniae [4]; 22.3 mm in the data set with Staphylococcus aureus [5]; 24.3 mm in the data set with Escherichia coli [6]. For the same compound, the “inhibition zone (IZ)” value in data set [12] is on record as 85.32 mm. The IC50 in the data set on WI-38 was 500 µg/mL (≈ 1220 µM). For the same compound, the selectivity ratio in data set [16] came to 1280. The Ratio in the data set with Escherichia coli [13] and in the data set with Streptococcus pneumoniae [17] was 2 each time. The DIZ entry with Pseudomonas aeruginosa [14] is “inactive”. The MIC entry in the data set with Pseudomonas aeruginosa [15] was “inactive”.

Consider `Cc1nc(-c2ccc(Cl)cc2)ccc1C(=O)N/N=C/c1ccc(O)cc1`, for which the MIC stood at 3.9 µg/mL (≈ 10.7 µM) with Aspergillus fumigatus [1]; 15.6 µg/mL (≈ 42.7 µM) against Candida albicans [7]; 3.9 µg/mL (≈ 10.7 µM) against Streptococcus pneumoniae [8]; 7.81 µg/mL (≈ 21.3 µM) against Staphylococcus aureus [9]; 3.9 µg/mL (≈ 10.7 µM) in the data set on Escherichia coli [10]; 3.12 µg/mL (≈ 8.53 µM) in data set [11] (setting [18]). The zone of inhibition at 100 µg/mL in the data set with Aspergillus fumigatus [2] was found to be 19.3 mm; with Candida albicans [3] it was 17.3 mm; with Streptococcus pneumoniae [4], 20.3 mm; with Staphylococcus aureus [5], 18.3 mm; in the data set on Escherichia coli [6] it was 19.2 mm. Moreover, the “inhibition zone (IZ)” value in data set [12] amounted to 53.21 mm. In the data set with WI-38, the IC50 worked out at 500 µg/mL (≈ 1370 µM). For the same compound, the selectivity ratio in [16] was determined as 160. Moreover, the DIZ entry with Pseudomonas aeruginosa [14] was “inactive”. Besides, in the data set with Pseudomonas aeruginosa [15], the MIC result was “inactive”.

With `COc1cc(/C=N/NC(=O)c2ccc(-c3cccc(Cl)c3)nc2C)cc(OC)c1OC`, the MIC came out at 0.98 µg/mL (≈ 2.23 µM) in the data set on Aspergillus fumigatus [1]; 0.49 µg/mL (≈ 1.11 µM) in the data set on Candida albicans [7]; 0.49 µg/mL (≈ 1.11 µM) against Streptococcus pneumoniae [8]; 1.95 µg/mL (≈ 4.43 µM) with Staphylococcus aureus [9]; 0.49 µg/mL (≈ 1.11 µM) against Escherichia coli [10]; 0.78 µg/mL (≈ 1.77 µM) in data set [11] (setting [18]). The zone of inhibition at 100 µg/mL with Aspergillus fumigatus [2] came to 23.3 mm; in the data set on Candida albicans [3], 21.4 mm; in the data set with Streptococcus pneumoniae [4] it was 23.1 mm; in the data set on Staphylococcus aureus [5] it was 21.3 mm; with Escherichia coli [6], 25.3 mm. In addition, the “inhibition zone (IZ)” value in data set [12] is on record as 70.48 mm. Also, the IC50 with WI-38 is 495 µg/mL (≈ 1130 µM). Besides, in data set [16], the selectivity ratio was 635. Besides, the Ratio with Escherichia coli [13] and with Streptococcus pneumoniae [17] was 2 throughout. Besides, the DIZ result with Pseudomonas aeruginosa [14] was “inactive”. Moreover, in the data set on Pseudomonas aeruginosa [15], the MIC result is “inactive”.

As for `COc1cc(/C=N/NC(=O)c2ccc(-c3ccc(Cl)cc3)nc2C)cc(OC)c1OC`, the MIC in the data set on Aspergillus fumigatus [1] came out at 0.98 µg/mL (≈ 2.23 µM); in the data set with Candida albicans [7], 1.95 µg/mL (≈ 4.43 µM); in the data set on Streptococcus pneumoniae [8] it was 1.95 µg/mL (≈ 4.43 µM); in the data set with Staphylococcus aureus [9] it was 0.98 µg/mL (≈ 2.23 µM); with Escherichia coli [10], 1.95 µg/mL (≈ 4.43 µM); in data set [11] (setting [18]) it was 0.78 µg/mL (≈ 1.77 µM). Also, the zone of inhibition at 100 µg/mL came out at 21.8 mm in the data set with Aspergillus fumigatus [2]; 20.4 mm with Candida albicans [3]; 21.3 mm in the data set on Streptococcus pneumoniae [4]; 23.4 mm in the data set on Staphylococcus aureus [5]; 21.3 mm in the data set with Escherichia coli [6]. Also, the “inhibition zone (IZ)” value in data set [12] stood at 68.42 mm. For the same compound, the IC50 with WI-38 stood at 41.1 µg/mL (≈ 93.4 µM). In addition, the selectivity ratio in data set [16] is 52.7. The DIZ entry with Pseudomonas aeruginosa [14] is “inactive”. In addition, in the data set on Pseudomonas aeruginosa [15], the MIC result was “inactive”.

As a reminder, the MIC is the lowest concentration found to suppress growth. In general, IC50 refers to the concentration that inhibits the measured activity by half.

(Values after ChEMBL document CHEMBL4130356, “Design, synthesis and 2D QSAR study of novel pyridine and quinolone hydrazone derivatives as potential antimicrobial and antitubercular agents” (Eur J Med Chem, 2017).)
